# Experimental data published in the EternaBench riboswitch data.
# System: MS2 coat protein
# Test: apparent Kd, MS2 coat protein; higher = weaker binding; RNA-MaP array; FMN 200 µM where present
# Procedure, shortened: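 Stalled E. coli RNA polymerase produced the designs on Illumina sequencing-chip clusters. SNAP-549-labelled MS2 coat protein was added from 0.7 or 1.5 nM, doubling to 3 µM, without and then with constant ligand, in 100 mM Tris-HCl pH 7.5, 80 mM KCl, 4 mM MgCl2, BSA, DTT, yeast tRNA and Tween-20. The apparent Kd is the median of filtered per-cluster fits of green signal normalised to red-channel RNA signal and control-cluster median Fmax.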
# [1] = designed as: ON switch for flavin mononucleotide, no ligand
# [2] = ligand present: flavin mononucleotide, designed as: ON switch for flavin mononucleotide
# [3] = designed as: OFF switch for flavin mononucleotide, no ligand
# [4] = ligand present: flavin mononucleotide, designed as: OFF switch for flavin mononucleotide
Sequence,apparent Kd [1] [nM],apparent Kd [2] [nM],apparent Kd [3] [nM],apparent Kd [4] [nM]
GCCAUCGUAUGAGGAUAUGGCACCGAACCGGUGCCAGAAGGCAUGUCAAUAGACAUGAGGAUCACCCAUGUGUUAUCGAUGGCA,147,13.1,–,–
AAGAAACAUGAGGAUCACCCAUGUGAGGAUAUGAUGCGAAUUAUGUAUGUAGUAAGCAUCAGAAGGCACAAAGG,–,–,127,203
CCGGAAACGGGUAGCCUGACAUGAGGAUCACCCAUGUAAUACGAGGAUAUGGAUCCUAAUUGGAUCCAGAAGGUGUCAGGCUAC,862,682,–,–
AAAUAAAACGAUCGGCGAUCCAAACAUGAGGAUCACCCAUGUAGAAGGCACUCUACAUAGUAGAGUGAGGAUAUACGAGAUCGA,–,–,22.1,584
GGAGCCGGCCUAGGAUAUUUCAUAACAAAACAUGAGGAUCACCCAUGUAGGCCAGAAGGCCUUGGGAAGAAGGAGGUCGGCUCC,29.6,11.7,–,–
GCUGAAUGAACAUGAGGAUCACCCAUGUACAGGAAACUGAAUGAGGAUAUCCAUAGCAAAGCUAUGGAGAAGGCAUGGGUCAGC,338,94,–,–
CGAUAUAUGAAGGGCGAAAGCCCACAUGAGGAUCACCCAUGUAGAAGGCGGGCCGCAACGCGGCCCGAGGAUAUAUAAUAUACA,–,–,–,9.15
GGUUAUUGCAAGGAUAUGCUUUUUUUUUAUUUUGCAGAAGGUGCAACAUGAGGAUCACCCAUGUUGGAGGGUUU,–,–,21.7,31.9
GGUACUCAAAGAGUACCAAUACGAACAUGAGGAUCACCCAUGUAGGAUAUGCUACUAAAAGAGUAGCAGAAGGACAUGUGCCUA,–,–,13.5,75.4
UCUCGUGUUCAGAAGGGCAAUCAACGAACAUGAGGAUCACCCAUGUUCUGCAGGAUAUGAACGGGUGGGAGCCCUGCGAAGGGA,167,25.5,–,–
UGGUACUAGGGAGGAUAUGGGAAGAUACAUGAGGAUCACCCAUGUGUAAGAAUGCCGAGAGGCAACUAGAAGGCCCUAGUACCU,56,6.58,–,–
ACCUCACAUGAGGAUCACCCAUGUCAGGAUAUUCAAACAGGCGAAACUCCGCCUUCUCGAAGAAGGGACAUUAA,–,–,15.9,64.5
GCCAUCGCAUGAGGAUAUGCUCCGGUUUCCGGAGCAGAAGGCAUGUCAUAAGACAUGAGGAUCACCCAUGUAGUUAAGAUGGCA,715,33.6,–,–
UUCCUGUCAGGAUAUGACUAGAUGCACGAAAGUGUGUUUAGUUAGAAGGGACAUGAGGAUCACCCAUGUAGUCC,–,–,23.5,39
GCGUGGUUCUAGAAGGUGCUAGCGAUAAGCUAGCAAGGAUAUAGACAUGAGGAUCACCCAUGUCUUAAUGAAAUGGACACACGC,–,–,5.3,4.85
CCCGCCCGUCGAGGAUAUAUUAUAUGACAACAAACACAUACAUGAGGAUCACCCAUGUCCCAUGUAUAGAAGGCGACCUGCGUC,74.8,98.2,–,–
GUAGCAUACCGAGGAUAUUCAACCGGAAACGGAACAUGAGGAUCACCCAUGUGGCGAAAGCCUUGGGAGAAGGCGGAAUGCUAC,77.5,20.6,–,–
ACAUGAGGAUCACCCAUGUUAUCAGGGACUUCAAUUAUUUGUAGAAGGCUGUUUUCUUGUAAGUCAGAGGAUAUACAAUUAAAU,–,–,11.9,14.3
ACUUAUGAAGGAUAUACUAGCGACAUGCGCUCAACACGCGCACAUGAGGAUCACCCAUGUAGAAGGUCAAACAU,–,–,23.1,22.1
UUUUUAUUUGCAGGAUAUUGUUUUUUAUUACUUCAAGAAGGGCAUUACAUGAGGAUCACCCAUGUCAUCCUAUGGUUUACUAGU,–,–,10.6,10.4
CGGAUUAUGUGAGGAUAUAAUCGUUUCCAUUGAUUAGAAGGCACAUGAGGAUCACCCAUGUGGCAUGUAAAGCCAUGUGACGCG,–,–,108,109
UUACAUACAAAGUUACAUGAGGAUCACCCAUGUUUAUUGGGAAGAAGGGUAACAGUAUUACAUAUAUAGGAUAUUUCACAAAUG,409,251,–,–
UGUUAAUAUCGAGGAUAUGUCUAGACACAUGAGGAUCACCCAUGUAUGUGUAUAGAAGGCGAUAUUAACAGCAUGUUACAUGCC,37.1,17.7,–,–
AAUUAUUUGUAGAAGGAAGGAGAUUUUGUAUUCUUAGGAUAUACUAUUACAUGAGGAUCACCCAUGUUUGAAGGGUUGCUAUGU,–,–,74.2,82.2
AGUUUUGUACAUGAGGAUCACCCAUGUUAAUAUGUGGUAGUCAGAAGGCAUUGUUAGUGUUUAUAUGAGGAUAUGAUUAGUCAG,50.3,26.4,–,–
AGUUACAGGAUAGGAUAUGGCGUGACAUGGCUGCCAGAAGGAUCCUCGGGAACAUGAGGAUCACCCAUGUGACCGUGUCGAGUC,126,170,–,–
UUUUAACAUGAGGAUCACCCAUGUGAGGAUAUCGAAAUUUAUAUUUAUAUUAAUUAAUCGAGAAGGCACAUUUU,–,–,151,156
UCGUGCCGGGUUGCGAGCGACCCACAUGAGGAUCACCCAUGUAGAAGGACCAGCGUCGGCCCUUGGUAGGAUAUACAUGAACUC,–,–,113,152
